# From PubChem BioAssay AID552 (SRMLSC, 2006)
# About 10 (0.05%) of roughly 20,000 compounds were called active. Shown is part of a subset that was picked to be rich in actives. Values without a mark were called inactive. Cut-off read from the data, not from the text of the source: active = inhibition above about 40%; inactive = the rest. Where a SMILES comes first, the peptide text is derived from it. [ ]: non-standard residue; d: D form. ξ: configuration not given here. ξV = CC(C)C(N)C(=O)O
# Assay: growth inhibitors of wild type E. coli, primary screen, strain BW25113 wild type, absorbance readout (AID 552);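 note: bacteria exposed to compound for 20 hours at 37 °C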
# Conditions: OD600, at 10 µM, stronger effect = higher value
# In short: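 System: bacterial strain in a whole-cell growth screen; medium: LB broth with 50 µg/mL kanamycin; detection: absorbance at 615 nm; schedule: 20 h exposure, 37 °C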
row,SMILES,inhibition
1,CCSc1nc2c(c(=O)[nH]1)C(c1cccnc1)C(C(=O)OC(C)C)=C(C)N2 (stereo unspecified),-1.79%
2,COCCCNC(=O)CSc1nc2ccc(N3CCOCC3)cc2c(=O)n1CCc1ccccc1,1.57%
3,Cc1cc(C)cc(N(C(C)C(=O)Nc2c(C)n(C)n(-c3ccccc3)c2=O)S(C)(=O)=O)c1 (stereo unspecified),-10.4%
4,CCC(Oc1ccccc1)C(=O)NCc1cccnc1 (stereo unspecified),-21.9%
5,CSc1ccc(S(=O)(=O)Nc2cccc(F)c2)cc1,-8.18%
6,CCOC(=O)Cc1csc(NC(=O)CN(C)S(=O)(=O)c2ccc3c(c2)CCC(=O)N3)n1,3.09%
7,CN(C)S(=O)(=O)c1ccc(Oc2ccc(S(=O)(=O)N(C)C)cc2)cc1,7.29%
8,CC(=O)N1C(=O)C2(Nc3ccccc3N2)c2ccccc21,7.24%
9,Cc1cc(=O)n(C)c(=O)n1CCCNc1ccccc1,8.62%
10,CCc1cc(Br)ccc1NC(=O)C1CCCO1 (stereo unspecified),-16.5%
11,CC(C)NS(=O)(=O)c1ccc(OCC(=O)Nc2ccc3c(c2)OCCO3)cc1,-17.1%
12,CC(=O)NC(C(=O)NCC(N)=O)C(C)C (stereo unspecified) (Ac-[ξV]-Gly-NH2),7.41%
13,Cc1ccc(C(=O)N2CCCCCC2)cc1Br,-8.59%
14,O=C(c1cccnc1NCc1ccccc1)N1CCOCC1,4.48%
15,Cc1onc(-c2ccccc2)c1C(=O)N1CCOCC1,16.2%
16,COC(=O)c1ccc(Oc2nc(NC(C)C)nc(SC)n2)cc1,-19.1%
17,CCn1c(CNC(=O)c2ccc(OC)c(OC)c2)nnc1SCC(=O)Nc1ccccc1,-11.8%
18,O=C(CSc1nnc(-c2cccs2)n1-c1ccccc1)NCc1ccco1,-20.9%
19,Cc1cc(C(F)(F)F)nn1CC(=O)N1CCCC1,3.35%
20,CCn1c(SCC(=O)Nc2nccs2)nnc1-c1ccncc1,-9.46%
21,CC(Nc1nc(N2CCCC2)nc2ccccc12)c1ccccc1 (stereo unspecified),-5.16%

row,SMILES,inhibition
1,Cc1cc(C)nc(NC2=NCC(=O)N2c2ccc(Cl)cc2)n1,1.06%
2,CCn1cc(NC(=O)Nc2ccc(OC)c(OC)c2)c(C(N)=O)n1,-17.1%
3,Cc1cc(C(=O)Nc2c(C)n(C)n(-c3ccccc3)c2=O)cs1,-12.7%
4,CC1Cn2c(nnc2-c2cccs2)S1 (stereo unspecified),-19.2%
5,COc1ccc(CC(NC(C)=O)C(=O)NC2CCN(C(=O)Nc3ccc(C#N)cc3)CC2)cc1OC (stereo unspecified),-1.03%
6,COC(=O)Nc1c(C)n(C)n(-c2ccccc2)c1=O,-2.62%
7,CC(c1nnc(SCC(=O)Nc2sccc2C#N)n1-c1ccc(Cl)cc1)N(C)C (stereo unspecified),-3.98%
8,CC1CC(C)CN(CC(=O)Nc2ccc(S(N)(=O)=O)cc2)C1 (stereo unspecified),0.613%
9,Cc1cc(C)nc(N2C(=O)CC(Cc3ccccc3)C2=O)n1 (stereo unspecified),-9.77%
10,O=C(CCOc1ccccc1)NCc1ccccc1,14.8%
11,CN(C)[C@@H]1C(=O)C(C(N)=O)=C(O)[C@@]2(O)C(=O)C3=C(O)c4c(O)ccc(Cl)c4[C@@H](O)[C@H]3C[C@@H]12,43.4% (active)
12,O=C(CCN1C(=O)c2ccccc2C1=O)NCCN1CCOCC1,0.59%
13,COC(=O)c1cc(C(=O)OC)cc(N2C(=O)CC(N3CCN(c4ccccc4)CC3)C2=O)c1 (stereo unspecified),-20%
14,O=C(C1CCCO1)N(Cc1ccccc1)c1ccccc1 (stereo unspecified),-16.8%
15,CN1C(C)(C)CC(NC(=O)CCC(=O)NC2CC(C)(C)N(C)C(C)(C)C2)CC1(C)C,-21%
16,Cc1cccc(C(=O)Nc2ccc(CC(=O)O)cc2)c1,-0.63%
17,COCCOC(=O)C1=C(C)NC(=O)CC1c1cc2c(cc1Br)OCO2 (stereo unspecified),-1.9%
18,C=CCn1c(SCc2nnc(-c3ccccc3)o2)nnc1C(O)c1ccccc1 (stereo unspecified),-17.5%
19,CCc1nnc(NC(=O)c2ccc(S(=O)(=O)NC3CCCCC3)cc2)s1,-3.77%
20,COC(=O)CN(c1nc(C)c(Cl)c(OC)n1)S(=O)(=O)c1ccc(C)cc1,-1.76%
21,O=C1CC(c2ccccc2)CC(O)=C1C=NCCN1CCOCC1 (stereo unspecified),0.58%

row,SMILES,inhibition
1,CC1=C(C(=O)OC2CCCCC2)C(c2cccnc2)n2ncnc2N1 (stereo unspecified),-3.82%
2,COC(=O)C1=C(C)Nc2ncnn2C1c1ccco1 (stereo unspecified),-13.1%
3,COc1cc(NS(=O)(=O)c2ccccc2)ccc1-n1nc(C)cc1C,-15.6%
4,CC1CCCC(N2CCN(C(=O)c3ccc(F)cc3)CC2)C1 (stereo unspecified),8.12%
5,CC(=O)Nc1ccc(S(=O)(=O)Nc2cccc(NC(=O)C(C)(C)C)c2)cc1,-16.1%
6,O=C(NCc1ccco1)c1cc(-c2cccnc2)nc2ccc(Cl)cc12,-19.8%
7,Cc1noc(C)c1C(=O)NC(C)c1ccc2c(c1)OCO2 (stereo unspecified),-22.5%
8,O=C(c1ccco1)N1CCN(C(=O)C2CC(c3ccc(F)cc3)=NO2)CC1 (stereo unspecified),9.27%
9,CCN(CC)S(=O)(=O)c1ccc(NC(=O)CN(c2cccc(F)c2)S(C)(=O)=O)cc1,-6.94%
10,COCCCn1c(CCC(=O)O)ccc1-c1ccc(F)cc1,-9.43%
11,O=C(CS(=O)(=O)c1cn(Cc2ccc(Cl)cc2)c2ccccc12)N1CCOCC1,-0.05%
12,COc1ccccc1-c1nc(C(F)(F)F)c(OC)o1,-5.84%
13,CCC1=C(C(=O)OC)C(c2cc(OC)ccc2OC)C(C#N)=C(N)O1 (stereo unspecified),-1.96%
14,CC1CCc2c(sc3c2C2=NS(=O)(=O)CCN2C=N3)C1 (stereo unspecified),6%
15,CCCCNC(=O)c1ccccc1NC(=O)c1ccccc1N(C)S(C)(=O)=O,-21%
16,O=C(CSc1nc2ccccc2o1)N1CCN(c2ccccc2)CC1,-25.4%
17,COc1ccccc1N1CCN(C(=O)c2cc(-c3ccc(Cl)c(Cl)c3)on2)CC1,-2.37%
18,CCOC(=O)CSc1nnc(CNC(=O)c2cccs2)n1-c1cc(OC)ccc1OC,6.52%
19,CC(=O)NC1CC2CCCC(C1)N2CC(=O)Nc1ccccc1 (stereo unspecified),6.86%
